According to ChEMBL document CHEMBL1144389, “Optimization of purine based PDE1/PDE5 inhibitors to a potent and selective PDE5 inhibitor for the treatment of male ED” (Bioorg Med Chem Lett, 2005):

Assays:
[1] = target: High affinity cGMP-specific 3',5'-cyclic phosphodiesterase 9A (Homo sapiens, UniProt O76083); experiment: Inhibition of Phosphodiesterase 9
[2] = target: cAMP and cAMP-inhibited cGMP 3',5'-cyclic phosphodiesterase 10A (Homo sapiens, UniProt Q9Y233); experiment: Inhibitory concentration against human phosphodiesterase 10
Chain of cAMP and cAMP-inhibited cGMP 3',5'-cyclic phosphodiesterase 10A (Q9Y233 whole entry): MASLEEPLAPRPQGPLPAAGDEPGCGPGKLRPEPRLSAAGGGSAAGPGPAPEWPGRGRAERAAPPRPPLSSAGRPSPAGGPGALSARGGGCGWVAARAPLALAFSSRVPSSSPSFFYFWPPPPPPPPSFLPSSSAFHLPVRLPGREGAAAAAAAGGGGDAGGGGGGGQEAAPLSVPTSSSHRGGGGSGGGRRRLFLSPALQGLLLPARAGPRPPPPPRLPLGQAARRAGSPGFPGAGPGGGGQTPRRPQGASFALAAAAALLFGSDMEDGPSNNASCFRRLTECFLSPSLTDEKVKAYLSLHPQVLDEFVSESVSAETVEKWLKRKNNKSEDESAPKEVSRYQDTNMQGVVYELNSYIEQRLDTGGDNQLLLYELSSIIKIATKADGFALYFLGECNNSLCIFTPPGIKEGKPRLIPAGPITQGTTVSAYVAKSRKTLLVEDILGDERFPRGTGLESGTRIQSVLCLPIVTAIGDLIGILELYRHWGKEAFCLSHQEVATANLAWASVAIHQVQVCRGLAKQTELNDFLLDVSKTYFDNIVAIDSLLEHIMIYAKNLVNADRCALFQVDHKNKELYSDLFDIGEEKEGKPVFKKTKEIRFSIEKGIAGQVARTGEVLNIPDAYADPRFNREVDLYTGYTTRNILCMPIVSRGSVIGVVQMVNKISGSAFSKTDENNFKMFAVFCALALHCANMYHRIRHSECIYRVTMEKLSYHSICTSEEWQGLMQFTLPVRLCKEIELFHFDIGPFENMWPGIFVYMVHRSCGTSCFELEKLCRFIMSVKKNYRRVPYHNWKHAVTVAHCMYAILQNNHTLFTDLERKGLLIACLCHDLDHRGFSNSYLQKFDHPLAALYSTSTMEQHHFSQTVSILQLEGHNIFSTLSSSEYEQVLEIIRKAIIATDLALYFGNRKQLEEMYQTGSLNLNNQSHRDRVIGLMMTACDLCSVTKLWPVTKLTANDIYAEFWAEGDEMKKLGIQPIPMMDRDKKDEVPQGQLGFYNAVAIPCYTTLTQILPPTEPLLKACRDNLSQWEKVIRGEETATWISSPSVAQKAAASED

[3] = target: Phosphodiesterase 3 (Homo sapiens, UniProt Q14432+Q13370); experiment: Inhibition of human phosphodiesterase 3; format: protein assay
[4] = target: cGMP-dependent 3',5'-cyclic phosphodiesterase (Homo sapiens, UniProt O00408); experiment: Inhibition of human phosphodiesterase 2
Chain of cGMP-dependent 3',5'-cyclic phosphodiesterase (O00408 whole entry): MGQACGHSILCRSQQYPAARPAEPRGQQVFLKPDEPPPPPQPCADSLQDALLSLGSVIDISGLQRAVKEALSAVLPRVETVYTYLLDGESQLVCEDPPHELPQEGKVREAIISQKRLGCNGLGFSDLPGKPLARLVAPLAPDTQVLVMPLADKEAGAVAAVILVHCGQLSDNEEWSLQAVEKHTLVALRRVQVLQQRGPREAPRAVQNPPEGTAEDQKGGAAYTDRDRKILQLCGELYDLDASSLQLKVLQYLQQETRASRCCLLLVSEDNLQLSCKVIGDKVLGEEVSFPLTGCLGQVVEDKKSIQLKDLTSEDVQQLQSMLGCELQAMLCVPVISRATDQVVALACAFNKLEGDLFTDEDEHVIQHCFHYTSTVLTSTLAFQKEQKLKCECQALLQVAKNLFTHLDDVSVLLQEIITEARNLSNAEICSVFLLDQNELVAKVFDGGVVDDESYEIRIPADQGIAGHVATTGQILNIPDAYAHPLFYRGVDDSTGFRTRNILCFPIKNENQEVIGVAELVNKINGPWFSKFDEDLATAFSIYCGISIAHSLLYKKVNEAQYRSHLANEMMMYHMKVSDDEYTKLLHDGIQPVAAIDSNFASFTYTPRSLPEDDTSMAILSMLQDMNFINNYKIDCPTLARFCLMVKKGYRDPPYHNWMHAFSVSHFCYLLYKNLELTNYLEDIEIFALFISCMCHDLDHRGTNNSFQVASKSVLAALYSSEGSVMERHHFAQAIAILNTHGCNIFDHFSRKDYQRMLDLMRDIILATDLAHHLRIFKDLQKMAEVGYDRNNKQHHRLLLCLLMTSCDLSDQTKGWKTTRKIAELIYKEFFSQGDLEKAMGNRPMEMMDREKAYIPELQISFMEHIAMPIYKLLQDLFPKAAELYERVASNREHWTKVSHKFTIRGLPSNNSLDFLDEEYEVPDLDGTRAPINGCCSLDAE

[5] = target: Phosphodiesterase 7 (Homo sapiens, UniProt Q13946+Q9NP56); experiment: Inhibition of human phosphodiesterase 7; format: protein assay
[6] = Inhibitory concentration against human phosphodiesterase 8 activity
Method in brief: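 Scintillation proximity assay using a cAMP-PDE SPA kit, with 0.05 μM cAMP as substrate.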

[7] = target: Phosphodiesterase 1 (Homo sapiens, UniProt P54750+Q01064+Q14123); experiment: Inhibition of human phosphodiesterase 1; format: protein assay
[8] = target: Phosphodiesterase, PDE1/PDE5 (Homo sapiens) (UniProt O76074+P54750+Q01064+Q14123); experiment: Relative binding to Phosphodiesterase 1 and Phosphodiesterase 5, ratio of IC50; format: protein assay
[9] = target: T1, cGMP-specific 3',5'-cyclic phosphodiesterase (Homo sapiens, UniProt O76074); experiment: Inhibition of human phosphodiesterase 5
[10] = target: Phosphodiesterases; PDE5 & PDE6 (Homo sapiens) (UniProt O76074+Q13956+P18545+P35913+O43924+P16499+P51160); experiment: Relative binding to Phosphodiesterase 6 and Phosphodiesterase 5, ratio of IC50; format: protein assay
[11] = target: T1, cGMP-specific 3',5'-cyclic phosphodiesterase; experiment: Percentage inhibition of human phosphodiesterase 5 at 100 nM
[12] = target: Phosphodiesterase 4 (Homo sapiens, UniProt P27815+Q08499+Q07343+Q08493); experiment: Inhibition of human phosphodiesterase 4; format: protein assay
[13] = target: Dual 3',5'-cyclic-AMP and -GMP phosphodiesterase 11A (Homo sapiens, UniProt Q9HCR9); experiment: Inhibition of human phosphodiesterase 11
Chain of Dual 3',5'-cyclic-AMP and -GMP phosphodiesterase 11A (Q9HCR9 whole entry): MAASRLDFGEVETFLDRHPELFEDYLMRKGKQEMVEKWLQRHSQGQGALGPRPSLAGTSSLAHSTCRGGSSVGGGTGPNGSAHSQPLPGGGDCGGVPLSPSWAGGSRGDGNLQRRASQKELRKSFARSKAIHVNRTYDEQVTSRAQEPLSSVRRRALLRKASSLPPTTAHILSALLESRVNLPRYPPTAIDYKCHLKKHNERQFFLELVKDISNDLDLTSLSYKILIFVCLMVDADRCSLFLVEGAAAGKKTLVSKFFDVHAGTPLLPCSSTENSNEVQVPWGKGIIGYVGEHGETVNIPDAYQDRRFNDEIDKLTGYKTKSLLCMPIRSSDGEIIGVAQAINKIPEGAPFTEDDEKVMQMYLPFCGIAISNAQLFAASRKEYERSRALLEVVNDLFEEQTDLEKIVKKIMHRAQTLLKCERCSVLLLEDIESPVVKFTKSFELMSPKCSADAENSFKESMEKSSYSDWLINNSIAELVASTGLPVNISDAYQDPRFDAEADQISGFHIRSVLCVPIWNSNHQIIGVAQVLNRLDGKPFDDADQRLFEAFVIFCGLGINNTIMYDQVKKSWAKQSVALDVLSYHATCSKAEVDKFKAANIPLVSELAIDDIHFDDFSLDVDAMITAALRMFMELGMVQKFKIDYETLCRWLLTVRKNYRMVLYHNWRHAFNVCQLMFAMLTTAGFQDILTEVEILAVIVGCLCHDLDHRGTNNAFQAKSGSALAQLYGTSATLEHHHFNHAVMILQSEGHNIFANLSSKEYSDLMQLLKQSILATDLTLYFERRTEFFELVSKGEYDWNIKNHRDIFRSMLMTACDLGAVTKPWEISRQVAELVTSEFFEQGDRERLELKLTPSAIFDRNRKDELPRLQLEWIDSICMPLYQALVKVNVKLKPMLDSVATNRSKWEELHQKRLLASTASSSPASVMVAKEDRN

[14] = target: Phosphodiesterase 6; experiment: Inhibition of human phosphodiesterase 6; format: protein assay

Chain of High affinity cGMP-specific 3',5'-cyclic phosphodiesterase 9A (O76083 whole entry): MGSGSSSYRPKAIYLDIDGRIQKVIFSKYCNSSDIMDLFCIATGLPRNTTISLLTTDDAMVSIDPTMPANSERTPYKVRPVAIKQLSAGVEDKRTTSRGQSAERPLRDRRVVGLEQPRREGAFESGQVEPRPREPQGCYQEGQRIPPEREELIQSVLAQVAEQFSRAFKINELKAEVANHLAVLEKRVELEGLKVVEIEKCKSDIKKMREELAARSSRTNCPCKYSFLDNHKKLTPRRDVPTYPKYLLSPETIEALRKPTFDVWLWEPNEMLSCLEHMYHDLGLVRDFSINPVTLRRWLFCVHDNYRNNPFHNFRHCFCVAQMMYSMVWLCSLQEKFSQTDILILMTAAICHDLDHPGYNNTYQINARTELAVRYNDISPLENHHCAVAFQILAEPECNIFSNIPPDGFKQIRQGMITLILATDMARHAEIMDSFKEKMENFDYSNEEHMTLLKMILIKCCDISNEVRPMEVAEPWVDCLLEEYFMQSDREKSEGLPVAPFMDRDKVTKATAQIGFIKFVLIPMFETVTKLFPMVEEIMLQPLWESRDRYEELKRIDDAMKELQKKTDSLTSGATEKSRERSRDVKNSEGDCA

| Compound | IC50 [9] | Ratio [10] | also measured |
| --- | --- | --- | --- |
| CN1CC(=O)N2[C@H](c3ccc4c(c3)OCO4)c3[nH]c4ccccc4c3C[C@@H]2C1=O |  |  | IC50 [1]: > 10000 nM; IC50 [2]: > 10000 nM; IC50 [3]: > 10000 nM; IC50 [4]: > 10000 nM; IC50 [5]: > 10000 nM; IC50 [6]: > 10000 nM; IC50 [7]: > 10000 nM |
| CN1C(=O)c2[nH]c(Cc3ccccc3)nc2N2C1=N[C@@H]1CCC[C@@H]12 |  |  | Ratio [8]: 1.3 |
| CCN1C(=O)c2[nH]c(Cc3ccccc3)nc2N2C[C@@H](C(C)C)N=C12 | 28 nM | 1 | Ratio [8]: 59 |
| CCN1C(=O)c2c(nc(Cc3ccccc3)n2Cc2ccc(O)cc2)N2C[C@@H](Cc3ccccc3)N=C12 | 29 nM | 7.4 |  |
| CCC[C@@H]1CN2C(=N1)N(CC)C(=O)c1[nH]c(Cc3ccccc3)nc12 | 60 nM | 0.7 | Ratio [8]: > 167 |
| CCN1C(=O)c2c(nc(C#Cc3ccccc3)n2Cc2ccc(O)cc2)N2C[C@@H](Cc3ccccc3)N=C12 | 5.3 nM | 19.8 |  |
| CCN1C(=O)c2c(nc(Cl)n2Cc2ccc(O)cc2)N2C[C@@H](Cc3ccccc3)N=C12 | 2.3 nM | 93.5 | Ratio [8]: > 4350 |
| CCN1C(=O)c2c(nc(I)n2Cc2ccc(O)cc2)N2C[C@@H](Cc3ccccc3)N=C12 | 3.3 nM | 93.9 |  |
| CCN1C(=O)c2nc(Cl)n(Cc3ccccc3)c2N2C[C@@H](Cc3ccccc3)N=C12 | 60 nM | 7.3 |  |
| CC[C@@H]1CN2C(=N1)N(CC)C(=O)c1[nH]c(Cc3ccccc3)nc12 | 33 nM | 2.4 | Ratio [8]: > 303 |
| CCN1C(=O)c2nc(C#Cc3ccccc3)n(Cc3ccccc3)c2N2C[C@@H](Cc3ccccc3)N=C12 |  | 15 | Ratio [8]: > 303 |
| CCN1C(=O)c2ncn(Cc3ccccc3)c2N2C[C@@H](Cc3ccccc3)N=C12 | 200 nM | 5 |  |
| CN1C(=O)c2[nH]c(Cc3ccccc3)nc2N2C[C@@H](Cc3ccccc3)N=C12 | 100 nM | 2.3 | Ratio [8]: 11 |
| CCN1C(=O)c2c(nc(Br)n2Cc2ccc(OC)cc2)N2C[C@@H](Cc3ccccc3)N=C12 |  | 4.8 |  |
| CCN1C(=O)c2c(nc(C)n2Cc2ccc(O)cc2)N2C[C@@H](Cc3ccccc3)N=C12 | 15 nM | 40 |  |
| CCN1C(=O)c2nc(C#Cc3ccccc3)n(Cc3ccc(OC)cc3)c2N2C[C@@H](Cc3ccccc3)N=C12 | 20 nM | 4.5 |  |
| CCN1C(=O)c2nc(Br)n(Cc3ccccc3)c2N2C[C@@H](Cc3ccccc3)N=C12 | 145 nM | 4.5 |  |
| CCN1C(=O)c2nc(Cc3ccccc3)n(Cc3ccccc3)c2N2C[C@@H](Cc3ccccc3)N=C12 |  | 5.3 | Ratio [8]: > 313 |
| O=C1c2nc(Cc3ccccc3)n(Cc3ccccc3)c2N2C[C@@H](Cc3ccccc3)N=C2N1C1CC1 |  |  | inhibition [11]: 12% |
| CCC[C@@H]1CN2C(=N1)N(CC)C(=O)c1nc(Cc3ccccc3)n(Cc3ccccc3)c12 | 35 nM | 4.9 | Ratio [8]: > 286 |
| CCN1C(=O)c2c(nc(I)n2Cc2ccccc2)N2C[C@@H](Cc3ccccc3)N=C12 |  |  | inhibition [11]: 32% |
| CCN1C(=O)c2c(nc(Br)n2Cc2ccc(O)cc2)N2C[C@@H](Cc3ccccc3)N=C12 | 2.5 nM | 72 | IC50 [1]: > 10000 nM; IC50 [12]: 1400 nM; IC50 [2]: 2200 nM; IC50 [3]: > 10000 nM; IC50 [4]: > 10000 nM; IC50 [5]: > 10000 nM; IC50 [6]: > 10000 nM; IC50 [13]: 540 nM; IC50 [7]: > 10000 nM; IC50 [14]: 180 nM; Ratio [8]: > 4000 |
| CCN1C(=O)c2nc(C#Cc3ccccc3)n(Cc3ccc(O)cc3)c2N2C[C@@H](Cc3ccccc3)N=C12 | 6.5 nM | 23 | Ratio [8]: > 1540 |
| CCCc1nc(C)c2c(=O)nc(-c3cc(S(=O)(=O)N4CCN(CC)CC4)ccc3OCC)[nH]n12 |  |  | IC50 [2]: 790 nM; IC50 [4]: > 10000 nM; IC50 [6]: > 10000 nM; IC50 [13]: 130 nM |

| Compound | IC50 [9] | Ratio [10] | also measured |
| --- | --- | --- | --- |
| CCN1C(=O)c2c(nc(Cc3ccccc3)n2Cc2ccc(OC)cc2)N2C[C@@H](Cc3ccccc3)N=C12 | 130 nM | 1.8 |  |
| CON1C(=O)c2nc(Cc3ccccc3)n(Cc3ccccc3)c2N2C[C@@H](Cc3ccccc3)N=C12 |  |  | inhibition [11]: 17% |
| CCN1C(=O)c2nc(Cc3ccccc3)n(Cc3ccc(O)cc3)c2N2C[C@@H](Cc3ccccc3)N=C12 | 28 nM | 7.9 |  |
| CCN1C(=O)c2[nH]c(Cc3ccccc3)nc2N2C[C@@H](Cc3ccccc3)N=C12 |  | 1.8 | Ratio [8]: > 2220 |
| CCN1C(=O)c2nc(Cc3ccccc3)n(Cc3ccc(OC)cc3)c2N2C[C@@H](Cc3ccccc3)N=C12 | 38 nM | 7.5 |  |
| CC(C)N1C(=O)c2[nH]c(Cc3ccccc3)nc2N2C[C@@H](Cc3ccccc3)N=C21 | 22 nM | 4 |  |
| O=C1c2[nH]c(Cc3ccccc3)nc2N2C[C@@H](Cc3ccccc3)N=C2N1CC(F)(F)F |  |  | inhibition [11]: 34% |
| CN1C(=O)c2nc(Cc3ccccc3)n(Cc3ccccc3)c2N2C[C@@H](Cc3ccccc3)N=C12 |  |  | inhibition [11]: 6% |
| CCN1C(=O)c2nc(CCc3ccccc3)n(Cc3ccccc3)c2N2C[C@@H](Cc3ccccc3)N=C12 | 74 nM | 7.4 |  |
| O=C1c2nc(Cc3ccccc3)n(Cc3ccccc3)c2N2C[C@@H](Cc3ccccc3)N=C2N1CC(F)(F)F |  |  | inhibition [11]: 7% |
| CCN1C(=O)c2c(nc(C#Cc3ccccc3)n2Cc2ccc(OC)cc2)N2C[C@@H](Cc3ccccc3)N=C12 | 14 nM | 1.7 |  |
| CCN1C(=O)c2c(nc(Cc3ccccc3)n2Cc2ccccc2)N2C[C@@H](Cc3ccccc3)N=C12 |  |  | inhibition [11]: 23% |
| CCCN1C(=O)c2[nH]c(Cc3ccccc3)nc2N2C[C@@H](Cc3ccccc3)N=C12 |  |  | inhibition [11]: 25% |
| CCN1C(=O)c2nc(Br)n(Cc3ccc(O)cc3)c2N2C[C@@H](Cc3ccccc3)N=C12 | 7.8 nM | 51.3 | Ratio [8]: > 1590 |
| CCN1C(=O)c2nc(Br)n(Cc3ccc(OC)cc3)c2N2C[C@@H](Cc3ccccc3)N=C12 | 48 nM | 7.8 |  |
| CCN1C(=O)c2c(nc(C#Cc3ccccc3)n2Cc2ccccc2)N2C[C@@H](Cc3ccccc3)N=C12 | 40 nM | 3.6 |  |
| CCN1C(=O)c2nc(Cc3ccccc3)n(Cc3ccccc3)c2N2C[C@@H](c3ccccc3)N=C12 | 40 nM | 1.3 |  |
| CC[C@@H]1CN2C(=N1)N(CC)C(=O)c1nc(Cc3ccccc3)n(Cc3ccccc3)c12 |  |  | inhibition [11]: 4% |
| O=C1c2nc(Cc3ccccc3)[nH]c2N2C[C@@H](Cc3ccccc3)N=C2N1C1CC1 |  |  | inhibition [11]: 21% |
| CCN1C(=O)c2[nH]c(Cc3ccccc3)nc2N2C1=N[C@@H]1CCC[C@@H]12 | 19 nM |  | Ratio [8]: 342 |
| CC(C)N1C(=O)c2nc(Cc3ccccc3)n(Cc3ccccc3)c2N2C[C@@H](Cc3ccccc3)N=C21 |  |  | inhibition [11]: 13% |
| CCCc1nn(C)c2c(=O)[nH]c(-c3cc(S(=O)(=O)N4CCN(C)CC4)ccc3OCC)nc12 |  |  | IC50 [6]: > 10000 nM |
| Oc1nc2n(c3nc(Cc4ccccc4)nc1-3)C[C@@H](Cc1ccccc1)N2 |  |  | inhibition [11]: 22% |
| C=CCN1C(=O)c2nc(Cc3ccccc3)n(Cc3ccccc3)c2N2C[C@@H](Cc3ccccc3)N=C12 |  |  | inhibition [11]: 17% |
